34 compounds from ChEMBL document CHEMBL1140435, “Synthesis and evaluation of cyclic secondary amine substituted phenyl and benzyl nitrofuranyl amides as novel antituberculosis agents” (J Med Chem, 2005) can be followed below.

As a reminder, the MIC50 is the lowest concentration that inhibits either 50% of growth or 50% of the strains tested, depending on the study. Read a high MIC50 as lower susceptibility. For orientation: Tmax means the time at which the peak concentration occurs. In general, bioavailability refers to the share of a dose that reaches the circulation, judged against a reference dose that is usually intravenous. Broadly, the Cmax is the maximum level reached in the sampled fluid or tissue. As usually defined, the half-life is how long it takes for the measured level to halve. A higher half-life goes with slow decline.

Values after ≈ are worked out from the molar mass of the structure shown.

Data set [1] deals with Mycobacterium tuberculosis. Put plainly: Activity against Mycobacterium tuberculosis H37Rv. Format: functional.
Data set [2] in a line: Tmax in female C57BL/6 mice administered with 300 mg/kg, po. In kind it is ADME, organism-based. The settings on record: C57BL/6, mouse, in vivo. Also noted: dose 300 mg/kg, route oral. In outline:
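8–10 week old female C57BL/6 mice given one oral gavage dose, generally 300 mg/kg, below the maximum tolerated dose; HCl salts where possible. Tail-vein bleeds were taken from 3 mice at 20 min, 2, 4 and 8 h, and the serum was collected. […] Tmax and half-life were read off the concentration–time curve.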

Data set [3] is described as follows: Oral bioavailability in female C57BL/6 mice administered with 300 mg/kg, po. Format: ADME, organism-based. The settings on record: C57BL/6, mouse, in vivo. In outline: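 Graded Low (BF 1–20), Medium (21–80) or High (>80). Serum was serially diluted with naive mouse serum and added to H37Rv at 10^4 CFU/well, then incubated at 35 °C. Wells scored positive if OD600 was <50% of the untreated control.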

For data set [4], the system named is Mycobacterium tuberculosis. The experiment in a line: Viable number of Mycobacterium tuberculosis colonies in lungs of infected mice after 9 days of administration of 300 mg/kg. In kind it is functional, Lung. In a few lines:
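GKO mice infected by low-dose aerosol delivering ~50 bacilli to the lungs. Treatment began 18 days post-infection: 9 daily doses at 300 mg/kg. At day 27 post-infection, lung homogenates were serially diluted onto 7H11 agar and incubated at 37 °C in ambient air for 4 weeks. Result given as Log10 CFU ± SEM and Log10 reduction versus untreated controls.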

A further data set deals with Mus musculus. The experiment in a line: Maximum concentration in female C57BL/6 mice administered with 300 mg/kg, po. In kind it is ADME, organism-based. Also noted: dose 300 mg/kg, route oral. The settings on record: in vivo. In a few lines: (§1)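 8–10 week old female C57BL/6 mice given one oral gavage dose, generally 300 mg/kg, below the maximum tolerated dose; HCl salts where possible. Tail-vein bleeds were taken from 3 mice at 20 min, 2, 4 and 8 h, and the serum was collected. Tmax and half-life were read off the concentration–time curve.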

Data set [5] can be described thus: Half life in female C57BL/6 mice administered with 300 mg/kg, po. In kind it is ADME, organism-based. Further details: dose 300 mg/kg, route oral. The settings on record: C57BL/6, mouse, in vivo. In outline:
as §1

On to `O=C(Nc1cccc(N2CCN(c3ccccn3)CC2)c1)c1ccc([N+](=O)[O-])o1`, for which the MIC50 in data set [1] was 3.13 µg/mL (≈ 7.96 µM). Still for that read-out and setting: as for `CN1CCN(c2ccc(CNC(=O)c3ccc([N+](=O)[O-])o3)cc2F)CC1`, the figure is 0.8 µg/mL (≈ 2.21 µM); as for `O=C(Nc1cccc(N2CCC(Cc3ccccc3)CC2)c1)c1ccc([N+](=O)[O-])o1`, 12.5 µg/mL (≈ 30.8 µM); as for `O=C(NCc1ccc(N2CC[S+]([O-])CC2)cc1)c1ccc([N+](=O)[O-])o1`, 3.13 µg/mL (≈ 8.61 µM).

Turning to `CN1CCN(c2ccc(CNC(=O)c3ccc([N+](=O)[O-])o3)cc2F)CC1.Cl`, in data set [2], the Tmax was found to be 30 min.

Turning to `O=C(Nc1ccc(N2CCC(Cc3ccccc3)CC2)cc1)c1ccc([N+](=O)[O-])o1`, in data set [1], the MIC50 was found to be 3.13 µg/mL (≈ 7.72 µM). In turn, `O=C(Nc1ccc(N2CCOCC2)cc1)c1ccc([N+](=O)[O-])o1` gave an MIC50 in data set [1] of 3.13 µg/mL (≈ 9.86 µM).

Take `CN(C)c1ccc(CNC(=O)c2ccc([N+](=O)[O-])o2)cc1.Cl`: the Tmax in data set [2] came out at 30 min. Turning to `O=C(NCc1ccc(N2CCC(Cc3ccccc3)CC2)c(F)c1)c1ccc([N+](=O)[O-])o1`, the MIC50 in data set [1] was found to be 0.2 µg/mL (≈ 0.457 µM). `O=C(NCc1cccc(N2CCN(Cc3ccccc3)CC2)c1)c1ccc([N+](=O)[O-])o1` returned an MIC50 in data set [1] of 0.1 µg/mL (≈ 0.238 µM). As for `CN1CCN(c2cccc(CNC(=O)c3ccc([N+](=O)[O-])o3)c2)CC1`, in data set [1], the MIC50 came out at 3.12 µg/mL (≈ 9.07 µM).

Regarding `NNC(=O)c1ccncc1` [ISONIAZID], the bioavailability in data set [3] is more than 80%. In data set [4], this compound displayed a Log10 cfu of 3.88. Besides, the Cmax with Mus musculus is more than 38400 ng/mL. `O=C(NCc1ccc(N2CCOCC2)c(F)c1)c1ccc([N+](=O)[O-])o1` gave an MIC50 in data set [1] of 0.4 µg/mL (≈ 1.15 µM). On the same count and under the same terms, as for `O=C(Nc1ccc(N2CCN(Cc3ccccc3)CC2)cc1)c1ccc([N+](=O)[O-])o1`, the figure is 0.8 µg/mL (≈ 1.97 µM). As to `O=C(NCc1cccc(N2CCC(Cc3ccccc3)CC2)c1)c1ccc([N+](=O)[O-])o1`, in data set [1], the MIC50 was determined as 1.56 µg/mL (≈ 3.72 µM). `O=C(NCc1ccc(N2CCSCC2)cc1)c1ccc([N+](=O)[O-])o1` came in with a bioavailability in data set [3] of 1%. Besides, the MIC50 in data set [1] was 0.1 µg/mL (≈ 0.288 µM). For the same compound, in data set [4], the Log10 cfu was 7.53. For the same compound, in the data set on Mus musculus, the concentration peaked (Cmax) at 820 ng/mL. The compound `O=C(Nc1ccc(N2CCN(c3ccccn3)CC2)cc1)c1ccc([N+](=O)[O-])o1` had an MIC50 in data set [1] of 0.4 µg/mL (≈ 1.02 µM). On to `CN1CCN(c2ccc(NC(=O)c3ccc([N+](=O)[O-])o3)cc2)CC1`, for which the MIC50 in data set [1] is 12.5 µg/mL (≈ 37.8 µM). Consider `Cl.O=C(NCc1ccc(N2CCN(CC3CC3)CC2)cc1)c1ccc([N+](=O)[O-])o1`, for which, in data set [2], the time to peak (Tmax) was 30 min. In turn, `CN1CCN(/N=C\c2ccc(CNC(=O)c3ccc([N+](=O)[O-])o3)cc2)CC1` had an MIC50 in data set [1] of 0.4 µg/mL (≈ 1.08 µM). In the case of `CN1CCN(c2ccc(CNC(=O)c3ccc([N+](=O)[O-])o3)cc2)CC1`, the MIC50 in data set [1] stood at 0.2 µg/mL (≈ 0.581 µM). Compound `Cl.O=C(NCc1ccc(N2CCN(Cc3ccccc3)CC2)cc1)c1ccc([N+](=O)[O-])o1` showed a half-life in data set [5] of 66 min. In addition, the Tmax in data set [2] was found to be 30 min. Moreover, the bioavailability in data set [3] was more than 80%. In the data set on Mus musculus, this compound displayed a Cmax of 2240 ng/mL. On to `O=C(NCc1ccc(N2CCN(CC3CC3)CC2)cc1)c1ccc([N+](=O)[O-])o1`, for which, in data set [1], the MIC50 came out at 0.05 µg/mL (≈ 0.13 µM).

The compound `CN1CCN(c2cccc(NC(=O)c3ccc([N+](=O)[O-])o3)c2)CC1` yielded an MIC50 in data set [1] of 12.5 µg/mL (≈ 37.8 µM). In data set [1], `CN(C)c1ccc(CNC(=O)c2ccc([N+](=O)[O-])o2)cc1` returned an MIC50 of 0.1 µg/mL (≈ 0.346 µM). Besides, the Log10 cfu in data set [4] was determined as 7.46.

For `O=C(NCc1ccc(N2CCOCC2)cc1)c1ccc([N+](=O)[O-])o1`, the bioavailability in data set [3] is 21%. Further, the MIC50 in data set [1] stood at 0.2 µg/mL (≈ 0.604 µM). For the same compound, the Cmax in the data set on Mus musculus worked out at 3000 ng/mL. For `O=C(NCc1ccc(N2CCC(Cc3ccccc3)CC2)cc1)c1ccc([N+](=O)[O-])o1`, the MIC50 in data set [1] was 0.8 µg/mL (≈ 1.91 µM).

In data set [1], `O=C(NCc1ccc(N2CCSCC2)c(F)c1)c1ccc([N+](=O)[O-])o1` came in with an MIC50 of 0.8 µg/mL (≈ 2.19 µM). In the case of `O=C(NCc1ccc(N2CCN(Cc3ccccc3)CC2)cc1)c1ccc([N+](=O)[O-])o1`, the MIC50 in data set [1] amounted to 0.0125 µg/mL (≈ 0.0297 µM). Further, in data set [4], the Log10 cfu was 7.92. In turn, `O=C(NCc1ccc(N2CCS(=O)(=O)CC2)cc1)c1ccc([N+](=O)[O-])o1` had an MIC50 in data set [1] of 12.2 µg/mL (≈ 32.3 µM). The compound `O=C(Nc1cccc(N2CCOCC2)c1)c1ccc([N+](=O)[O-])o1` gave an MIC50 in data set [1] of 3.13 µg/mL (≈ 9.86 µM).

`Cl.O=C(NCc1cccc(N2CCN(Cc3ccccc3)CC2)c1)c1ccc([N+](=O)[O-])o1` showed a half-life in data set [5] of 78 min. The Tmax in data set [2] came out at 30 min. For the same compound, the bioavailability in data set [3] worked out at 21%. In the data set on Mus musculus, this compound came in with a Cmax of 1640 ng/mL. The compound `O=C(NCc1ccc(N2CCN(Cc3ccccc3)CC2)c(F)c1)c1ccc([N+](=O)[O-])o1` showed a bioavailability in data set [3] of 21%. The same compound showed an MIC50 in data set [1] of 0.025 µg/mL (≈ 0.057 µM). For the same compound, the Log10 cfu in data set [4] was 7.65. In the data set with Mus musculus, this compound showed a Cmax of 1640 ng/mL. On to `O=C(Nc1cccc(N2CCN(Cc3ccccc3)CC2)c1)c1ccc([N+](=O)[O-])o1`, for which, in data set [1], the MIC50 stood at 12.5 µg/mL (≈ 30.8 µM).
